Measurements taken from publication PMC8278208 (Toxicology Reports, 2021).

Assays:
[1] = Cell viability, resazurin assay, K562; type: cell-based, human; conditions: human, K562 cells (doxorubicin-sensitive leukemia)
Outline: (§1)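 Cells seeded at 5×10^4 cells mL⁻¹ and exposed to a range of test compound concentrations for 48, 72 and 96 h. Resazurin solution (0.1 mg mL⁻¹) was then added, followed by a further 4 h incubation. Fluorescence was read at ex 570/em 590 nm. % viability = (F treated/F untreated control) × 100. Three independent experiments, mean ± S.E.; Student's t-test versus untreated control, p<0.05.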

[2] = test system: doxorubicin-sensitive K562 leukemia cells; experiment: Cell viability, resazurin assay, K562; type: cell-based, human; conditions: for cell viability percentage vs control group: K562, 48, 72, and 96 h
Outline: as §1

[3] = Cell viability, resazurin assay, K562/Dox; type: cell-based, human; conditions: human
Outline: as §1

[4] = test system: doxorubicin-resistant K562/Dox (P-glycoprotein-overexpression) leukemia cells; experiment: Cell viability, resazurin assay, K562/Dox; type: cell-based, human; conditions: K562/Dox, 48, 72, and 96 h
Outline: as §1

K562 cancer cells = experiment: Cell morphological observation by light microscope, K562; type: cell-based, human; conditions: high concentrations (10 mM shown at 72 h), also at 48 and 96 h
[5] = biological target: human serum albumin (HSA) (Homo sapiens, UniProt P02768); experiment: Fluorescence quenching of HSA by 4-HBA or VA; type: binding; conditions: for fluorescence quenching mechanism: from temperature dependence of Ksv and Kq; for quenching rate constant Kq ± SE: τ0 5 ns; for enthalpy change ΔH / entropy change ΔS: from Kb at 298 and 310 K
human serum albumin (HSA), sequence (P02768 25-609): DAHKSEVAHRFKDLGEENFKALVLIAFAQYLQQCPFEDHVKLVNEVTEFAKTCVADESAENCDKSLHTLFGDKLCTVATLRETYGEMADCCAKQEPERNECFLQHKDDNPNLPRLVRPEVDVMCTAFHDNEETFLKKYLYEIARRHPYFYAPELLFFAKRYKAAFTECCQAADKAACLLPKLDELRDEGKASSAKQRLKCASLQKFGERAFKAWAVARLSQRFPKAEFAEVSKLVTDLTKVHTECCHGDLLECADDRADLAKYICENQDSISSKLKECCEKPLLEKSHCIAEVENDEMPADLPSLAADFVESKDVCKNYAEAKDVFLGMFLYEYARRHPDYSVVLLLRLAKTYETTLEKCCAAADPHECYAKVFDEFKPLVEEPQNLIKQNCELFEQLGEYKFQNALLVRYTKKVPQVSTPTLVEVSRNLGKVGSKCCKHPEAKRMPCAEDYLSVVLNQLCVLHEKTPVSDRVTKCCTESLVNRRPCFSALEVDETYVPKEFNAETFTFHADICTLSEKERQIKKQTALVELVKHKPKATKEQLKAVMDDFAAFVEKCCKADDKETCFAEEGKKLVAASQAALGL
Outline: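 HSA (1 μM) in PBS was titrated with test compound to final 0–10,000 μM. Intrinsic fluorescence was recorded at ex 280 nm, em 290–500 nm, slits 5 nm, 1.0 cm cell, at 298 and 310 K and pH 6, 7.4 and 8. Intensity at 342 nm was fitted by Stern–Volmer (τ0 5 ns) for KSV/Kq and by double-log plot for Kb and n. ΔH, ΔS and ΔG were derived from these fits.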

[6] = 0.01, 0.05, 0.1, 0.5, 1, and 5 mM
[7] = 298 and 310 K, pHs 7.4, 6.0 and 8.0

O=C(O)c1ccc(O)cc1 [4-HBA, 4-Hydroxybenzoic acid]
viability at 72 h, 10 mM [1]: 90.3 ± 0.96%
viability at 96 h, 10 mM [1]: 87.6 ± 1.01%
cell viability percentage ([2]; K562, 10 mM, 48 h): did not significantly change
cell viability percentage vs control group [2, 6]: did not significantly change
viability at 48 h, 10 mM [3]: 75.4 ± 8.61%
viability at 72 h, 10 mM [3]: 70.4 ± 5.21%
viability at 96 h, 10 mM [3]: 66.3 ± 7.67%
cell viability percentage vs control group [4, 6]: did not significantly change
morphological changes in treated cells (K562 cancer cells): rough cells, shrinking cells, irregular shape cells, and membrane blebbing
concentrations at which fluorescence intensity of HSA decreased [5, 7]: 5–10,000 μM
concentrations at which fluorescence intensity of HSA decreased ([5]; PBS pH 7.4, 298 K, 1 μM HSA): 5–10,000 μM
fluorescence quenching mechanism [5]: static quenching mechanism
Gibbs binding free energy change ΔG ([5]; pH 6.0, 298 K): -17.48 kJ/mol
Stern-Volmer quenching constant KSV ± SE ([5]; pH 6.0, 298 K): 4.4982 ± 2.10 × 10^3 L mole^−1
number of binding site n ± SE ([5]; pH 6.0, 298 K): 0.8623 ± 0.05
quenching rate constant Kq ± SE ([5]; pH 6.0, 298 K): 0.8996 ± 0.42 × 10^12 L. mole^−1 s^−1
Gibbs binding free energy change ΔG ([5]; pH 6.0, 310 K): -15.77 kJ/mol
Stern-Volmer quenching constant KSV ± SE ([5]; pH 6.0, 310 K): 4.2857 ± 0.93 × 10^3 L mole^−1
number of binding site n ± SE ([5]; pH 6.0, 310 K): 0.9016 ± 0.06
quenching rate constant Kq ± SE ([5]; pH 6.0, 310 K): 0.8572 ± 0.19 × 10^12 L. mole^−1 s^−1
enthalpy change ΔH ([5]; pH 6.0): -59.83 kJ/mol
entropy change ΔS ([5]; pH 6.0): −142.12 J. mol^−1 K^−1
Gibbs binding free energy change ΔG ([5]; pH 7.4, 298 K): -11.52 kJ/mol
Stern-Volmer quenching constant KSV ± SE ([5]; pH 7.4, 298 K): 3.0657 ± 1.18 × 10^3 L mole^−1
number of binding site n ± SE ([5]; pH 7.4, 298 K): 0.6130 ± 0.05
quenching rate constant Kq ± SE ([5]; pH 7.4, 298 K): 0.6131 ± 0.24 × 10^12 L. mole^−1 s^−1
Gibbs binding free energy change ΔG ([5]; pH 7.4, 310 K): -9.89 kJ/mol
Stern-Volmer quenching constant KSV ± SE ([5]; pH 7.4, 310 K): 2.7164 ± 0.27 × 10^3 L mole^−1
number of binding site n ± SE ([5]; pH 7.4, 310 K): 0.7235 ± 0.05
quenching rate constant Kq ± SE ([5]; pH 7.4, 310 K): 0.5433 ± 0.05 × 10^12 L. mole^−1 s^−1
enthalpy change ΔH ([5]; pH 7.4): -51.96 kJ/mol
entropy change ΔS ([5]; pH 7.4): −135.72 J. mol^−1 K^−1
Gibbs binding free energy change ΔG ([5]; pH 8.0, 298 K): -15.16 kJ/mol
Stern-Volmer quenching constant KSV ± SE ([5]; pH 8.0, 298 K): 1.8046 ± 0.51 × 10^3 L mole^−1
number of binding site n ± SE ([5]; pH 8.0, 298 K): 0.8005 ± 0.11
quenching rate constant Kq ± SE ([5]; pH 8.0, 298 K): 0.3609 ± 0.10 × 10^12 L. mole^−1 s^−1
Gibbs binding free energy change ΔG ([5]; pH 8.0, 310 K): -14.15 kJ/mol
Stern-Volmer quenching constant KSV ± SE ([5]; pH 8.0, 310 K): 1.4572 ± 0.25 × 10^3 L mole^−1
number of binding site n ± SE ([5]; pH 8.0, 310 K): 1.0784 ± 0.29
quenching rate constant Kq ± SE ([5]; pH 8.0, 310 K): 0.2914 ± 0.05 × 10^12 L. mole^−1 s^−1
enthalpy change ΔH ([5]; pH 8.0): -40.42 kJ/mol
entropy change ΔS ([5]; pH 8.0): −84.76 J. mol^−1 K^−1

COc1cc(C(=O)O)ccc1O [VA, 4-hydroxy-3-methoxybenzoic acid]
viability at 48 h, 5 mM [1]: 79.8 ± 3.98%
viability at 48 h, 10 mM [1]: 70.6 ± 2.93%
viability at 72 h, 5 mM [1]: 81.3 ± 6.51%
viability at 72 h, 10 mM [1]: 58 ± 5.46%
viability at 96 h, 5 mM [1]: 82.9 ± 5.89%
viability at 96 h, 10 mM [1]: 56.7 ± 18.2%
cell viability percentage vs control group ([2]; 0.01, 0.05, 0.1, 0.5, and 1 mM): did not significantly change
viability at 48 h, 5 mM [3]: 75.3 ± 6.23%
viability at 48 h, 10 mM [3]: 53.5 ± 10.7%
viability at 72 h, 5 mM [3]: 70.7 ± 11.1%
viability at 72 h, 10 mM [3]: 41 ± 5.78%
viability at 96 h, 5 mM [3]: 65.5 ± 2.36%
viability at 96 h, 10 mM [3]: 35.9 ± 3.61%
cell viability percentage vs control group ([4]; 0.01, 0.05, 0.1, 0.5, and 1 mM): did not significantly change
morphological changes in treated cells (K562 cancer cells): rough cells, shrinking cells, irregular shape cells, and membrane blebbing
concentrations at which fluorescence intensity of HSA decreased [5, 7]: 2,000 to 10,000 μM
concentrations at which fluorescence intensity of HSA decreased ([5]; PBS pH 7.4, 298 K, 1 μM HSA): 2,000 to 10,000 μM
fluorescence quenching mechanism [5]: dynamic quenching mechanism
Gibbs binding free energy change ΔG ([5]; pH 6.0, 298 K): -14.27 kJ/mol
Stern-Volmer quenching constant KSV ± SE ([5]; pH 6.0, 298 K): 1.2621 ± 0.19 × 10^3 L mole^−1
number of binding site n ± SE ([5]; pH 6.0, 298 K): 0.7071 ± 0.08
quenching rate constant Kq ± SE ([5]; pH 6.0, 298 K): 0.2524 ± 0.04 × 10^12 L. mole^−1 s^−1
Gibbs binding free energy change ΔG ([5]; pH 6.0, 310 K): -13.01 kJ/mol
Stern-Volmer quenching constant KSV ± SE ([5]; pH 6.0, 310 K): 1.4092 ± 0.09 × 10^3 L mole^−1
number of binding site n ± SE ([5]; pH 6.0, 310 K): 0.6174 ± 0.08
quenching rate constant Kq ± SE ([5]; pH 6.0, 310 K): 0.2818 ± 0.02 × 10^12 L. mole^−1 s^−1
enthalpy change ΔH ([5]; pH 6.0): -45.59 kJ/mol
entropy change ΔS ([5]; pH 6.0): −105.08 J. mol^−1 K^−1
Gibbs binding free energy change ΔG ([5]; pH 7.4, 298 K): -11.45 kJ/mol
Stern-Volmer quenching constant KSV ± SE ([5]; pH 7.4, 298 K): 0.7564 ± 0.03 × 10^3 L mole^−1
number of binding site n ± SE ([5]; pH 7.4, 298 K): 0.5786 ± 0.03
quenching rate constant Kq ± SE ([5]; pH 7.4, 298 K): 0.1513 ± 0.01 × 10^12 L. mole^−1 s^−1
Gibbs binding free energy change ΔG ([5]; pH 7.4, 310 K): -9.82 kJ/mol
Stern-Volmer quenching constant KSV ± SE ([5]; pH 7.4, 310 K): 0.8312 ± 0.09 × 10^3 L mole^−1
number of binding site n ± SE ([5]; pH 7.4, 310 K): 0.3816 ± 0.09
quenching rate constant Kq ± SE ([5]; pH 7.4, 310 K): 0.1662 ± 0.02 × 10^12 L. mole^−1 s^−1
enthalpy change ΔH ([5]; pH 7.4): -52.11 kJ/mol
entropy change ΔS ([5]; pH 7.4): −136.42 J. mol^−1 K^−1
Gibbs binding free energy change ΔG ([5]; pH 8.0, 298 K): -12.84 kJ/mol
Stern-Volmer quenching constant KSV ± SE ([5]; pH 8.0, 298 K): 0.7592 ± 0.06 × 10^3 L mole^−1
number of binding site n ± SE ([5]; pH 8.0, 298 K): 0.6340 ± 0.04
quenching rate constant Kq ± SE ([5]; pH 8.0, 298 K): 0.1518 ± 0.01 × 10^12 L. mole^−1 s^−1
Gibbs binding free energy change ΔG ([5]; pH 8.0, 310 K): -12.51 kJ/mol
Stern-Volmer quenching constant KSV ± SE ([5]; pH 8.0, 310 K): 1.0384 ± 0.07 × 10^3 L mole^−1
number of binding site n ± SE ([5]; pH 8.0, 310 K): 0.5257 ± 0.08
quenching rate constant Kq ± SE ([5]; pH 8.0, 310 K): 0.2077 ± 0.01 × 10^12 L. mole^−1 s^−1
enthalpy change ΔH ([5]; pH 8.0): -21.18 kJ/mol
entropy change ΔS ([5]; pH 8.0): −27.97 J. mol^−1 K^−1
